The values below come from ChEMBL document CHEMBL5252608, “Eremoxylarins D-J, Antibacterial Eremophilane Sesquiterpenes Discovered from an Endolichenic Strain of Xylaria hypoxylon” (J Nat Prod, 2023).

Activity calls are given as the source filed them. No cut-off for these calls is given here.

Series [1] relates to Human coronavirus 229E. The series can be described thus: Antiviral activity against HCoV-229E harboring luciferase reporter gene infected in human Huh-7 cells expressing TMPRSS2 assessed as reduction in viral replication upto 50 uM pre-incubated for 1 hrs followed by replacement with fresh media for 6 hrs by renilla luciferase based luminometer analysis. Type of series: functional, organism-based. As to conditions: time 7.0 hrs. In short, it runs like this: (§1)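 Huh-7 or Huh-7/TMPRSS2 cells in DMEM GlutaMAX-I with 10% FBS. Inoculated with luciferase-reporter HCoV-229E at MOI 0.5 for 1 h at 37 °C with compound at increasing concentrations (highest 50 μM). Virus then replaced by compound-containing medium for 6 h. Lysed for Renilla luciferase luminescence, normalised to DMSO control. Triplicate measures, 3 independent experiments, mean ± SEM.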

The subject of series [2] is Human coronavirus 229E. Description: Antiviral activity against HCoV-229E harboring luciferase reporter gene infected in human Huh-7 cells assessed as reduction in viral replication upto 50 uM pre-incubated for 1 hrs followed by replacement with fresh media for 6 hrs by renilla luciferase based luminometer analysis. The conditions noted are these: time 7.0 hrs. The series is classed as functional, organism-based. In short, it runs like this: as §1

The subject of series [3] is Human coronavirus 229E. The series can be described thus: Antiviral activity against HCoV-229E harboring luciferase reporter gene infected in human Huh-7 cells assessed as reduction in viral replication pre-incubated for 1 hrs followed by replacement with fresh media for 6 hrs by renilla luciferase based luminometer analysis. Type of series: functional, organism-based. In short, it runs like this:
as §1

For series [4], the system named is Human coronavirus 229E. The series can be described thus: Antiviral activity against HCoV-229E harboring luciferase reporter gene infected in human Huh-7 cells expressing TMPRSS2 assessed as reduction in viral replication pre-incubated for 1 hrs followed by replacement with fresh media for 6 hrs by renilla luciferase based luminometer analysis. Type of series: functional, organism-based. The conditions noted are these: time 7.0 hrs. The procedure, abridged: as §1

Series [5] can be described thus: Selectivity index, ratio of CC50 for human Huh-7 cells to IC50 for antiviral activity against HCoV-229E harboring luciferase reporter gene infected in human Huh-7 cells. The conditions noted are these: read-out: Ratio CC50/IC50. The series is classed as toxicity, cell-based. In short, it runs like this:
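Huh-7 cells (6×10^4/well) seeded and held 16 h at 37 °C, 5% CO₂, then treated 24 h with increasing compound concentrations. MTS viability read as formazan absorbance at 490 nm; CC50 derived, 3 experiments. Ratio taken against IC50 from the luciferase-reporter HCoV-229E infection assay in Huh-7 cells (MOI 0.5, 1 h plus 6 h).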

With `C=C(C=O)[C@H]1CC=C2[C@H](OC(=O)/C(C)=C/C=C/CCCCC)CC[C@H](C(=O)O)[C@@]2(C)C1`, the result in series [1] and in series [2] was inactive.
As for `C=C(C=O)[C@H]1CC=C2[C@H](OC(=O)/C(C)=C/CCCCCCC)CC[C@H](C(=O)O)[C@@]2(C)C1`, the IC50 in series [3] came out at 18.1 µM. The result in series [3] (time 7.0 hrs) and in series [4] was Active. Also, the selectivity ratio in series [5] was 2.57.
